Reference: ChEMBL document CHEMBL1124774, “Synthesis and biological activity of some derivatives of rifamycin P” (1990)

Experiments:
[1] = tested on: Mycolicibacterium smegmatis; experiment: In vitro activity of compound against rapidly growing Mycobacterium smegmatis 31; type: functional
How it was run: (§1)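 Medium was Middlebrook 7H10 agar with 2% glycerol and 10% OADC. Organisms from Loevenstein-Jensen slants were grown in 7H9 broth with 0.5% Tween and 10% OADC, adjusted to McFarland no. 1, and spotted with a multipoint inoculator. Sealed plates were incubated at 22, 30 or 37 °C for 4-20 days depending on strain.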

Mycolicibacterium phlei [2] = experiment: In vitro activity of compound against rapidly growing Mycobacterium phlei 141; type: functional; how it was run: as §1
Streptococcus pyogenes [3] = experiment: Minimum inhibitory concentration of compound against Streptococcus pyogenus septicemia in the mouse; type: functional
Neisseria gonorrhoeae = experiment: In vitro antibacterial activity of compound against Neisseria gonorrhoeae ISM 68/126; type: functional
Mycolicibacterium phlei [4] = experiment: In vitro activity of compound against rapidly growing Mycobacterium phlei 1283; type: functional; how it was run: as §1
Mycobacterium xenopi [5] = experiment: In vitro activity of compound against slowl growingy Mycobacterium xenopi 555; type: functional; how it was run: as §1
Mycobacterium marinum [6] = experiment: In vitro activity of compound against slowly growing Mycobacterium marinum 1393; type: functional; how it was run: as §1
[7] = tested on: Mycolicibacterium fortuitum; experiment: In vitro activity compound against rapidly growing Mycobacterium fortuitum 1302; type: functional; how it was run: as §1
Mycobacterium marinum [8] = experiment: In vitro activity of compound against slowly growing Mycobacterium marinum 1447; type: functional; how it was run: as §1
Mycobacterium avium [9] = experiment: 50% inhibition of the 20 Mycobacterium (MAC) avium complex clinical isolates; type: functional
How it was run: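 Agar-dilution MICs, 2-fold dilutions over 128-0.0001 μg/mL, on Middlebrook 7H10 agar with 2% glycerol and 10% OADC. Organisms from Loevenstein-Jensen slants were grown in 7H9 broth with 0.5% Tween and 10% OADC, adjusted to McFarland no. 1, and spotted with a multipoint inoculator. Plates were sealed and incubated at 22, 30 or 37 °C for 4-20 days depending on strain.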

Mycobacterium avium [10] = experiment: 90% inhibition of the 20 Mycobacterium avium complex (MAC) clinical isolates
Mycobacterium kansasii [11] = experiment: In vitro activity compound against slowly growing Mycobacterium kansasii 1291; type: functional; how it was run: as §1
Klebsiella pneumoniae = experiment: In vitro antibacterial activity of compound against Klebsiella pneumoniae ISM; type: functional
[12] = tested on: Staphylococcus epidermidis; experiment: In vitro antibacterial activity of compound against Staphylococcus epidermidis ATCC 12228; type: functional
How it was run: (§2)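 Twofold microdilution MIC in Iso-Sensitest broth over 128-0.0001 µg/mL. Inoculum was 10^4 cfu/mL, with incubation at 37 °C for 18-24 h.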

Streptococcus pyogenes [13] = experiment: Inhibitory concentration of compound against Streptococcus pyogenus septicemia in the mouse, administarted in OS route; type: functional
How it was run: (§3)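 Male and female CD1 mice (18-22 g) were infected ip with S. pyogenes C203, with the challenge set so untreated mice died within 48 h. Groups of five received a single treatment immediately after infection. ED50 was calculated from the percentage surviving at each dose on day 10.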

[14] = tested on: Mycobacterium scrofulaceum; experiment: In vitro activity of compound against slowly growing Mycobacterium scrofulaceum 1293; type: functional; how it was run: as §1
[15] = tested on: Mycolicibacterium flavescens; experiment: In vitro activity of compound against rapidly growing Mycobacterium flavescens 1284; type: functional; how it was run: as §1
Escherichia coli = experiment: In vitro antibacterial activity of compound against Escherichia coli SKF 12140; type: functional
[16] = tested on: Mycolicibacterium smegmatis; experiment: In vitro activity of compound against rapidly growing Mycobacterium smegmatis 1442; type: functional; how it was run: as §1
[17] = tested on: Mycolicibacterium fortuitum; experiment: In vitro activity of compound against rapidly growing Mycobacterium fortuitum 140; type: functional; how it was run: as §1
Staphylococcus aureus [18] = experiment: In vitro antibacterial activity of compound against Staphylococcus aureus Tour L 165; type: functional; how it was run: as §2
Mycobacterium kansasii [19] = experiment: In vitro activity of compound against slowly growing Mycobacterium kansasii 1299; type: functional; how it was run: as §1
Mycobacterium marinum [20] = experiment: In vitro activity of compound against slowly growing Mycobacterium marinum 1390; type: functional; how it was run: as §1
[21] = tested on: Mycobacterium scrofulaceum; experiment: In vitro activity of compound against slowly growing Mycobacterium scrofulaceum 1292; type: functional; how it was run: as §1
[22] = tested on: Mycolicibacterium smegmatis; experiment: In vitro activity of compound against rapidly growing Mycobacterium smegmatis 139; type: functional; how it was run: as §1
Mycobacterium marinum [23] = experiment: In vitro activity of compound against slowly growing Mycobacterium marinum 1391; type: functional; how it was run: as §1
Streptococcus pneumoniae = experiment: In vitro antibacterial activity of compound against Streptococcus pneumoniae UC 41; type: functional
How it was run: (§4)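 Streptococcal MICs were run by twofold microdilution in Todd-Hewitt broth over 128-0.0001 µg/mL. Inoculum was 10^4 cfu/mL, with incubation at 37 °C for 18-24 h.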

Mycobacterium marinum [24] = experiment: In vitro activity of compound against slowly growing Mycobacterium marinum 1394; type: functional; how it was run: as §1
[25] = tested on: Mycobacterium scrofulaceum; experiment: In vitro activity of compound against slowly growing Mycobacterium scrofulaceum 1301; type: functional; how it was run: as §1
[26] = tested on: Mycolicibacterium fortuitum; experiment: In vitro activity of compound against rapidly growing Mycobacterium fortuitum 1287; type: functional; how it was run: as §1
[27] = tested on: Mycolicibacterium fortuitum; experiment: In vitro activity compound against rapidly growing Mycobacterium fortuitum 1440; type: functional; how it was run: as §1
Streptococcus pyogenes [28] = experiment: Inhibitory concentration of compound against Streptococcus pyogenus septicemia in the mouse, administarted in subcutaneous route; type: functional; conditions: sc; how it was run: as §3
Mycobacterium gordonae [29] = experiment: In vitro activity of compound against slowly growing Mycobacterium gordonae 1294; type: functional; how it was run: as §1
Mycobacterium xenopi [30] = experiment: In vitro activity of compound against slowly growing Mycobacterium xenopi 554; type: functional; how it was run: as §1
Enterococcus faecalis = experiment: In vitro antibacterial activity of compound against Streptococcus faecalis ATCC 7080.; type: functional; how it was run: as §2
[31] = tested on: Mycolicibacterium fortuitum; experiment: In vitro activity of compound against rapidly growing Mycobacterium fortuitum 1285; type: functional; how it was run: as §1
Streptococcus pyogenes [32] = experiment: In vitro antibacterial activity of compound against Streptococcus pyogenes C 203 SKF 13400; type: functional; how it was run: as §4
[33] = tested on: Mycobacterium scrofulaceum; experiment: In vitro activity of compound against slowly growing Mycobacterium scrofulaceum 1297; type: functional; how it was run: as §1
Mycolicibacterium phlei [34] = experiment: In vitro activity of compound against rapidly growing Mycobacterium phlei 1289; type: functional; how it was run: as §1
[35] = tested on: Mycolicibacterium fortuitum; experiment: In vitro activity of compound against rapidly growing Mycobacterium fortuitum 645; type: functional; how it was run: as §1
Pseudomonas aeruginosa = experiment: In vitro antibacterial activity of compound against Pseudomonas aeruginosa ATCC 10145; type: functional; how it was run: as §2
Mycobacterium gordonae [36] = experiment: In vitro activity of compound against slowly growing Mycobacterium gordonae 1441; type: functional; how it was run: as §1
[37] = tested on: Mycolicibacterium flavescens; experiment: In vitro activity of compound against rapidly growing Mycobacterium flavescens 1286; type: functional; how it was run: as §1
[38] = tested on: Mycolicibacterium fortuitum; experiment: In vitro activity of compound against rapidly growing Mycobacterium fortuitum 726; type: functional; how it was run: as §1
Mycobacterium avium [39] = experiment: Minimum inhibitory concentration of compound against 20 Mycobacterium avium complex (MAC) clinical isolates
Mycobacterium marinum [40] = experiment: In vitro activity of compound against slowly growing Mycobacterium marinum 1392; type: functional; how it was run: as §1
Haemophilus influenzae = experiment: In vitro antibacterial activity of compound against Haemophilus influenzae ATCC 19418; type: functional
Mycobacterium marinum [41] = experiment: In vitro activity of compound against slowly growing Mycobacterium marinum 1388; type: functional; how it was run: as §1
Mycobacterium kansasii [42] = experiment: In vitro activity compound against slowly growing Mycobacterium kansasii 1298; type: functional; how it was run: as §1
Mycobacteroides chelonae = experiment: In vitro activity of compound against rapidly growing Mycobacterium chelonae 1443
Mycobacterium xenopi [43] = experiment: In vitro activity of compound against slowly growing Mycobacterium xenopi 556; type: functional; how it was run: as §1
Proteus vulgaris = experiment: In vitro antibacterial activity of compound against Proteus vulgaris X19H ATCC 881; type: functional
[44] = tested on: Mycolicibacterium fortuitum; experiment: In vitro activity of compound against rapidly growing Mycobacterium fortuitum 114; type: functional; how it was run: as §1
[45] = tested on: Mycolicibacterium fortuitum; experiment: In vitro activity of compound against rapidly growing Mycobacterium fortuitum 646; type: functional; how it was run: as §1
Mycobacterium xenopi [46] = experiment: In vitro activity compound against slowly growing Mycobacterium xenopi 1446; type: functional; how it was run: as §1
Staphylococcus aureus [47] = experiment: Activity in the murine model (subcutaneous route) of Staphylococcus aureus tour septicemia; type: functional; conditions: sc
How it was run: (§5)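 Male and female CD1 mice (18-22 g) were infected ip with S. aureus Tour. The challenge was set so untreated mice died within 48 h. Groups were five mice, dosed once daily for 3 days starting immediately after infection. ED50 was calculated on day 10 from the percentage surviving at each dose.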

Mycobacterium marinum [48] = experiment: In vitro activity of compound against slowly growing Mycobacterium marinum 1392 h; type: functional; how it was run: as §1
Staphylococcus aureus [49] = experiment: Activity in the murine model (OS route) of Staphylococcus aureus tour septicemia; type: functional; how it was run: as §5
[50] = tested on: Mycobacterium tuberculosis; experiment: In vitro antibacterial activity of compound against Mycobacterium tuberculosis H37Rv ATCC 9660; type: functional

CCN(CC)c1nc2c(s1)c1c(O)c3c(O)c(C)c4c(c32)C(=O)C(C)(O/C=C/C(OC)C(C)C(OC(C)=O)C(C)C(O)C(C)C(O)C(C)/C=C/C=C(/C)C(=O)N1)O4 (stereo unspecified)
1.23 mg/kg: ED50 (Streptococcus pyogenes [13])
0.5 µg/mL: MIC (Neisseria gonorrhoeae) | MIC (Mycobacterium gordonae [29]) | MIC (Mycobacterium avium [39]) | MIC (Haemophilus influenzae)
32 µg/mL: MIC (Klebsiella pneumoniae) | MIC [15] | MIC (Escherichia coli) | MIC [38] | MIC (Proteus vulgaris) | MIC [45]
4 µg/mL: MIC (Mycobacterium xenopi [5]) | MIC (Mycobacterium marinum [20]) | MIC (Mycobacterium xenopi [43]) | MIC (Mycobacterium xenopi [46])
1.62 mg/kg: ED50 (Streptococcus pyogenes [28])
0.25 µg/mL: MIC [37] | MIC (Mycobacterium kansasii [42])
1 µg/mL: MIC (Mycobacterium marinum [6]) | MIC (Mycobacterium marinum [8]) | MIC (Mycobacterium marinum [23]) | MIC (Mycobacterium marinum [24]) | MIC (Mycobacterium marinum [40])
> 128 µg/mL: MIC (Mycobacteroides chelonae)
0.032 µg/mL: MIC (Mycolicibacterium phlei [2]) | MIC [21]
2 µg/mL: MIC [7] | MIC50 (Mycobacterium avium [9]) | MIC90 (Mycobacterium avium [10]) | MIC (Mycobacterium kansasii [11]) | MIC (Mycobacterium kansasii [19]) | MIC [25] | MIC [26] | MIC (Mycobacterium xenopi [30]) | MIC (Enterococcus faecalis) | MIC (Mycolicibacterium phlei [34]) | MIC [35] | MIC (Mycobacterium gordonae [36]) | MIC (Mycobacterium marinum [41])
16 µg/mL: MIC [17] | MIC [27] | MIC [31] | MIC [44]
0.063 µg/mL: MIC [12] | MIC (Streptococcus pneumoniae) | MIC [33]
0.135 µg/mL: MIC (Streptococcus pyogenes [3])
8 µg/mL: MIC [1] | MIC [16] | MIC [22] | MIC (Pseudomonas aeruginosa)
0.125 µg/mL: MIC (Mycolicibacterium phlei [4]) | MIC [14] | MIC (Staphylococcus aureus [18]) | MIC (Streptococcus pyogenes [32])

CO[C@H]1/C=C/O[C@@]2(C)Oc3c(C)c(O)c4c(O)c(c(/C=N/N5CCN(C)CC5)c(O)c4c3C2=O)NC(=O)/C(C)=C\C=C\[C@H](C)[C@H](O)[C@@H](C)[C@@H](O)[C@@H](C)[C@H](OC(C)=O)[C@@H]1C [RIFAMPIN]
1 µg/mL: MIC (Mycobacterium xenopi [5]) | MIC [7] | MIC (Mycobacterium marinum [8]) | MIC (Mycobacterium xenopi [30]) | MIC (Enterococcus faecalis) | MIC (Mycobacterium marinum [41]) | MIC (Mycobacterium xenopi [43]) | MIC (Mycobacterium xenopi [46])
0.25 µg/mL: MIC (Mycolicibacterium phlei [4]) | MIC [50] | MIC [37]
0.35 mg/kg: ED50 (Streptococcus pyogenes [28])
32 µg/mL: MIC [38]
0.032 µg/mL: MIC (Mycolicibacterium phlei [2])
2 µg/mL: MIC (Mycobacterium marinum [20]) | MIC [26]
0.016 µg/mL: MIC (Staphylococcus aureus [18])
128 µg/mL: MIC [15] | MIC [44] | MIC [45]
16 µg/mL: MIC50 (Mycobacterium avium [9]) | MIC (Mycobacterium kansasii [11]) | MIC (Klebsiella pneumoniae)
4 µg/mL: MIC [31] | MIC [35] | MIC (Mycobacterium gordonae [36])
8 µg/mL: MIC (Escherichia coli) | MIC (Mycobacterium kansasii [19]) | MIC [25] | MIC (Mycolicibacterium phlei [34]) | MIC (Pseudomonas aeruginosa) | MIC (Proteus vulgaris)
0.008 µg/mL: MIC [12]
0.063 µg/mL: MIC (Streptococcus pyogenes [3]) | MIC [14] | MIC [21] | MIC (Streptococcus pneumoniae) | MIC (Streptococcus pyogenes [32])
0.09 mg/kg: ED50 (Staphylococcus aureus [47])
0.125 µg/mL: MIC (Neisseria gonorrhoeae) | MIC [33] | MIC (Haemophilus influenzae) | MIC (Mycobacterium kansasii [42])
> 128 µg/mL: MIC (Mycobacteroides chelonae)
0.28 mg/kg: ED50 (Staphylococcus aureus [49])
0.5 µg/mL: MIC (Mycobacterium marinum [6]) | MIC (Mycobacterium marinum [23]) | MIC (Mycobacterium marinum [24]) | MIC (Mycobacterium gordonae [29]) | MIC (Mycobacterium marinum [48])
0.47 mg/kg: ED50 (Streptococcus pyogenes [13])
